Measurements as given in ChEMBL document CHEMBL1143202.
Active and inactive are the calls of the source. The calls are words filed in the database; no cut-off is given here.

Key:
Rattus norvegicus [1] = organism: Rattus norvegicus; experiment: Effect on ADP/O ratio in Wistar Albino rat liver mitochondria at 75 uM in presence of sodium glutamate relative to control; format: functional
Method in brief: (§1)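 Isolated rat liver mitochondria respiring on glutamate or succinate as substrate; oxygen consumption recorded. State 3 is the rate after ADP addition and state 4 the rate after ADP is exhausted. The respiratory control coefficient (RCC) and ADP/O ratio were determined in the same runs. Flavone tested across 25–200 μM.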

Liver [2] = experiment: Reduction of cytochrome c in rat liver mitochondria in presence of SOD at 200 uM; format: functional; parameters: scale not given: the % may be the effect or the level left
Rattus norvegicus [3] = organism: Rattus norvegicus; experiment: Inhibition of NADH dehydrogenase in Wistar Albino rat liver mitochondria at 25 uM relative to control; parameters: scale not given: the % may be the effect or the level left
Rattus norvegicus [4] = organism: Rattus norvegicus; experiment: Inhibition of ATPase in Wistar Albino rat livers intact mitochondria at 200 uM in presence of FCCP relative to control; parameters: scale not given: the % may be the effect or the level left
Rattus norvegicus [5] = organism: Rattus norvegicus; experiment: Inhibition of succinate-cytochrome c reductase in Wistar Albino rat liver mitochondria at 75 uM relative to control; parameters: scale not given: the % may be the effect or the level left
Liver [6] = experiment: Reduction of cytochrome c in rat liver mitochondria in presence of EDTA at 200 uM; format: functional
Rattus norvegicus [7] = organism: Rattus norvegicus; experiment: Inhibition of NADH-cytochrome c reductase in Wistar Albino rat liver mitochondria at 50 uM relative to control; parameters: scale not given: the % may be the effect or the level left
Rattus norvegicus [8] = organism: Rattus norvegicus; experiment: Effect on oxygen consumption rate in Wistar Albino rat liver mitochondria assessed as inhibition in state 4 respiration at 25 uM in presence of succinate relative to control; format: functional; parameters: scale not given: the % may be the effect or the level left; method in brief: as §1
Rattus norvegicus [9] = organism: Rattus norvegicus; experiment: Effect on respiratory control coefficient in Wistar Albino rat liver mitochondria at 100 uM in presence of sodium glutamate relative to control; format: functional; method in brief: as §1
Rattus norvegicus [10] = organism: Rattus norvegicus; experiment: Inhibition of ATPase in Wistar Albino rat livers intact mitochondria at 25 uM in presence of FCCP relative to control; parameters: scale not given: the % may be the effect or the level left
Rattus norvegicus [11] = organism: Rattus norvegicus; experiment: Inhibition of succinate dehydrogenase in Wistar Albino rat liver mitochondria at 25 uM relative to control; parameters: scale not given: the % may be the effect or the level left
Rattus norvegicus [12] = organism: Rattus norvegicus; experiment: Effect on ADP/O ratio in Wistar Albino rat liver mitochondria at 25 uM in presence of succinate relative to control; format: functional; method in brief: as §1
Rattus norvegicus [13] = organism: Rattus norvegicus; experiment: Inhibition of ATPase in Wistar Albino rat livers intact mitochondria at 100 uM in presence of FCCP relative to control; parameters: scale not given: the % may be the effect or the level left
Rattus norvegicus [14] = organism: Rattus norvegicus; experiment: Inhibition of NADH-cytochrome c reductase in Wistar Albino rat liver mitochondria at 100 uM relative to control; parameters: scale not given: the % may be the effect or the level left
Rattus norvegicus [15] = organism: Rattus norvegicus; experiment: Effect on respiratory control coefficient in Wistar Albino rat liver mitochondria at 75 uM in presence of sodium glutamate relative to control; format: functional; method in brief: as §1
Rattus norvegicus [16] = organism: Rattus norvegicus; experiment: Inhibition of succinate-cytochrome c reductase in Wistar Albino rat liver mitochondria at 100 uM relative to control; parameters: scale not given: the % may be the effect or the level left
Rattus norvegicus [17] = organism: Rattus norvegicus; experiment: Inhibition of ATPase in Wistar Albino rat livers disrupted mitochondria at 25 uM relative to control; parameters: scale not given: the % may be the effect or the level left
Rattus norvegicus [18] = organism: Rattus norvegicus; experiment: Inhibition of succinate oxidase in Wistar Albino rat liver mitochondria at 100 uM relative to control; parameters: scale not given: the % may be the effect or the level left
Rattus norvegicus [19] = organism: Rattus norvegicus; experiment: Inhibition of succinate oxidase in Wistar Albino rat liver mitochondria at 25 uM relative to control; parameters: scale not given: the % may be the effect or the level left
Liver [20] = experiment: Reduction of cytochrome c in rat liver mitochondria in presence of NADH at 200 uM; format: functional
Rattus norvegicus [21] = organism: Rattus norvegicus; experiment: Effect on ADP/O ratio in Wistar Albino rat liver mitochondria at 25 uM in presence of sodium glutamate relative to control; format: functional; method in brief: as §1
Rattus norvegicus [22] = organism: Rattus norvegicus; experiment: Inhibition of cytochrome c oxidase in Wistar Albino rat liver mitochondria at 25 uM relative to control; parameters: scale not given: the % may be the effect or the level left
Rattus norvegicus [23] = organism: Rattus norvegicus; experiment: Inhibition of ATPase in Wistar Albino rat livers intact mitochondria at 50 uM in presence of FCCP relative to control; parameters: scale not given: the % may be the effect or the level left
Rattus norvegicus [24] = organism: Rattus norvegicus; experiment: Inhibition of succinate oxidase in Wistar Albino rat liver mitochondria at 200 uM relative to control; parameters: scale not given: the % may be the effect or the level left
Rattus norvegicus [25] = organism: Rattus norvegicus; experiment: Effect on oxygen consumption rate in Wistar Albino rat liver mitochondria assessed as inhibition in state 3 respiration at 25 uM in presence of sodium glutamate relative to control; format: functional; parameters: scale not given: the % may be the effect or the level left; method in brief: as §1
Rattus norvegicus [26] = organism: Rattus norvegicus; experiment: Inhibition of NADH dehydrogenase in Wistar Albino rat liver mitochondria at 75 uM relative to control; parameters: scale not given: the % may be the effect or the level left
Rattus norvegicus [27] = organism: Rattus norvegicus; experiment: Effect on oxygen consumption rate in Wistar Albino rat liver mitochondria assessed as inhibition in state 4 respiration at 50 uM in presence of sodium glutamate relative to control; format: functional; parameters: scale not given: the % may be the effect or the level left; method in brief: as §1
Rattus norvegicus [28] = organism: Rattus norvegicus; experiment: Effect on respiratory control coefficient in Wistar Albino rat liver mitochondria at 75 uM in presence of succinate relative to control; format: functional; method in brief: as §1
Rattus norvegicus [29] = organism: Rattus norvegicus; experiment: Inhibition of ATPase in Wistar Albino rat livers intact mitochondria at 100 uM relative to control; parameters: scale not given: the % may be the effect or the level left
Rattus norvegicus [30] = organism: Rattus norvegicus; experiment: Effect on oxygen consumption rate in Wistar Albino rat liver mitochondria assessed as inhibition in state 4 respiration at 100 uM in presence of sodium glutamate relative to control; format: functional; parameters: scale not given: the % may be the effect or the level left; method in brief: as §1
Rattus norvegicus [31] = organism: Rattus norvegicus; experiment: Effect on oxygen consumption rate in Wistar Albino rat liver mitochondria assessed as inhibition in state 3 respiration at 25 uM in presence of succinate relative to control; format: functional; parameters: scale not given: the % may be the effect or the level left; method in brief: as §1
Rattus norvegicus [32] = organism: Rattus norvegicus; experiment: Inhibition of NADH dehydrogenase in Wistar Albino rat liver mitochondria at 200 uM relative to control; parameters: scale not given: the % may be the effect or the level left
Rattus norvegicus [33] = organism: Rattus norvegicus; experiment: Inhibition of succinate-cytochrome c reductase in Wistar Albino rat liver mitochondria at 200 uM relative to control; parameters: scale not given: the % may be the effect or the level left
Rattus norvegicus [34] = organism: Rattus norvegicus; experiment: Inhibition of cytochrome c oxidase in Wistar Albino rat liver mitochondria at 200 uM relative to control; parameters: scale not given: the % may be the effect or the level left
Rattus norvegicus [35] = organism: Rattus norvegicus; experiment: Effect on ADP/O ratio in Wistar Albino rat liver mitochondria at 75 uM in presence of succinate relative to control; format: functional; method in brief: as §1
Rattus norvegicus [36] = organism: Rattus norvegicus; experiment: Effect on respiratory control coefficient in Wistar Albino rat liver mitochondria at 50 uM in presence of succinate relative to control; format: functional; method in brief: as §1
Rattus norvegicus [37] = organism: Rattus norvegicus; experiment: Inhibition of ATPase in Wistar Albino rat livers intact mitochondria at 75 uM in presence of FCCP relative to control; parameters: scale not given: the % may be the effect or the level left
Rattus norvegicus [38] = organism: Rattus norvegicus; experiment: Effect on oxygen consumption rate in Wistar Albino rat liver mitochondria assessed as inhibition in state 3 respiration at 50 uM in presence of succinate relative to control; format: functional; parameters: scale not given: the % may be the effect or the level left; method in brief: as §1
Liver [39] = experiment: Reduction of cytochrome c in rat liver mitochondria in presence of deferoxamine at 200 uM; format: functional
Rattus norvegicus [40] = organism: Rattus norvegicus; experiment: Inhibition of succinate-cytochrome c reductase in Wistar Albino rat liver mitochondria at 50 uM relative to control; parameters: scale not given: the % may be the effect or the level left
Rattus norvegicus [41] = organism: Rattus norvegicus; experiment: Inhibition of ATPase in Wistar Albino rat livers disrupted mitochondria at 50 uM relative to control; parameters: scale not given: the % may be the effect or the level left

- Activity (Rattus norvegicus [3]): 42%
- Activity (Rattus norvegicus [4]): 102%
- Activity (Rattus norvegicus [5]): 12%
- Activity (Rattus norvegicus [7]): 45%
- Activity (Rattus norvegicus [10]): 93%
- Activity (Rattus norvegicus [11]): 71%
- Activity (Rattus norvegicus [13]): 100%
- Activity (Rattus norvegicus [14]): 40%
- Activity (Rattus norvegicus [16]): 29%
- Activity (Rattus norvegicus [17]): 103%
- Activity (Rattus norvegicus [18]): 77%
- Activity (Rattus norvegicus [19]): 87%
- Activity (Rattus norvegicus [22]): 98%
- Activity (Rattus norvegicus [23]): 90%
- Activity (Rattus norvegicus [24]): 77%
- Activity (Rattus norvegicus [26]): 51%
- Activity (Rattus norvegicus [29]): 97%
- Activity (Rattus norvegicus [32]): 39%
- Activity (Rattus norvegicus [33]): 18%
- Activity (Rattus norvegicus [34]): 82%
- Activity (Rattus norvegicus [37]): 97%
- Activity (Rattus norvegicus [40]): 23%
- Activity (Rattus norvegicus [41]): 102%
SMILES: COc1c(O)cc2oc(-c3ccc(O)c(O)c3)cc(=O)c2c1O
- Activity (Rattus norvegicus [1]): 90.6%
- Activity (Liver [2]): 46%
- Activity (Liver [6]): Active
- Activity (Rattus norvegicus [8]): 106%
- Activity (Rattus norvegicus [9]): 24.9%
- Activity (Rattus norvegicus [12]): 85.8%
- Activity (Rattus norvegicus [15]): 40.9%
- Activity (Liver [20]): Active
- Activity (Rattus norvegicus [21]): 92.8%
- Activity (Rattus norvegicus [25]): 84.9%
- Activity (Rattus norvegicus [27]): 102%
- Activity (Rattus norvegicus [28]): 52.9%
- Activity (Rattus norvegicus [30]): 99.4%
- Activity (Rattus norvegicus [31]): 83%
- Activity (Rattus norvegicus [35]): 81.6%
- Activity (Rattus norvegicus [36]): 55.1%
- Activity (Rattus norvegicus [38]): 55.2%
- Activity (Liver [39]): inactive
